1 molecule from ChEMBL document CHEMBL1145212, “Fluorinated diaryl sulfides as serotonin transporter ligands: synthesis, structure-activity relationship study, and in vivo evaluation of fluorine-18-labeled compounds as PET imaging agents” (J Med Chem, 2005) can be followed below.

Assay [1] is filed under the species Rattus norvegicus. The assay can be described thus: Regional uptake of [18F]AFA in striatum of rat pretreated with compound nisoxetine; n=3. In kind it is functional, organism-based. Particulars: tested as the 18F-labelled form. Summed up: (§1)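 Male Sprague-Dawley rats, three per group, received blocker (2 mg/kg iv in saline) or saline only (controls) 10–15 min before about 20 µCi of tail-vein F-18 radioligand. Killed 60 min after tracer. Blood and brain regions weighed and gamma-counted. %ID/g was decay- and tail-corrected; mean ± SD.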

For assay [2], the species on record is Rattus norvegicus. The assay can be described thus: Regional uptake of [18F]AFA in hypothalamus of rat pretreated with compound 7d; n=3. Format: functional, organism-based. Particulars: tested as the 18F-labelled form.
The species entered for assay [3] is Rattus norvegicus. The assay can be described thus: Regional uptake of [18F]AFA in frontal cortex of rat pretreated with compound citalopram; n=3. As to conditions: tested as the 18F-labelled form. In kind it is functional, organism-based. In short, it runs like this:
as §1

The target of assay [4] is Sodium-dependent serotonin transporter (Rattus norvegicus) (UniProt P31652). The assay can be described thus: Specific binding of [18F]AFA in rat frontal cortex after citalopram treatment; n=3. Format: functional, tissue-based. As to conditions: tested as the 18F-labelled form. In short, it runs like this: (§2)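 Rats, three per group, were pretreated iv with blocker at 2 mg/kg in saline, or with saline as control, 10–15 min before tail-vein F-18 radioligand (about 20 µCi). Killed at 60 min and regional %ID/g determined. Specific binding = (region activity − cerebellum activity)/cerebellum activity; mean ± SD.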

The species entered for assay [5] is Rattus norvegicus. The assay can be described thus: Regional uptake of [18F]AFA in hypothalamus of rat pretreated with compound citalopram; n=3. Format: functional, organism-based. As to conditions: tested as the 18F-labelled form. In short, it runs like this:
as §1

The species entered for assay [6] is Rattus norvegicus. The assay can be described thus: Regional uptake of [18F]AFA in hippocampus of rat pretreated with compound 7d; n=3. Format: functional, organism-based. As to conditions: tested as the 18F-labelled form.
For assay [7], the target named is Sodium-dependent serotonin transporter (Rattus norvegicus) (UniProt P31652). The assay can be described thus: Specific binding of [18F]AFA in rat hypothalamus after nisoxetine treatment; n=3. Format: functional, tissue-based. As to conditions: tested as the 18F-labelled form. In short, it runs like this:
as §2

For assay [8], the species on record is Rattus norvegicus. The assay can be described thus: Regional uptake of [18F]AFA in striatum of rat pretreated with compound 7d; n=3. In kind it is functional, organism-based. Particulars: tested as the 18F-labelled form.
Assay [9] concerns the target Sodium-dependent serotonin transporter (Homo sapiens, UniProt P31645). The assay can be described thus: In vitro displacement of [3H]paroxetine from human serotonin transporter expressed in HEK293 cells. In kind it is cell-based. A general note: Loss of bound radioactivity is the signal in a displacement assay; it reports binding, not function.
The species named for assay [10] is Rattus norvegicus. The assay can be described thus: Regional uptake of [18F]AFA in hippocampus of rat pretreated with compound GBR-12935; n=3. Particulars: tested as the 18F-labelled form. Format: functional, organism-based. Summed up:
as §1

The target in assay [11] is Sodium-dependent serotonin transporter (Rattus norvegicus) (UniProt P31652). The assay can be described thus: Specific binding of [18F]AFA in rat thalamus after citalopram treatment; n=3. Format: functional, tissue-based. Particulars: tested as the 18F-labelled form. In short, it runs like this:
as §2

The target is the same in assay [12]. The assay can be described thus: Specific binding of [18F]AFA in rat hypothalamus after GBR-12935 treatment; n=3. In kind it is functional, tissue-based. Particulars: tested as the 18F-labelled form. In short, it runs like this:
as §2

For assay [13], the species on record is Rattus norvegicus. The assay can be described thus: Regional uptake of [18F]AFA in frontal cortex of rat pretreated with compound nisoxetine; n=3. Format: functional, organism-based. Particulars: tested as the 18F-labelled form. In short, it runs like this:
as §1

The species entered for assay [14] is Rattus norvegicus. The assay can be described thus: Regional uptake of [18F]-AFM in thalamus of rat pretreated with compound 7d; n=3. As to conditions: tested as the 18F-labelled form.
Assay [15] concerns the target Sodium-dependent serotonin transporter (Rattus norvegicus) (UniProt P31652). The assay can be described thus: Specific binding in rat hypothalamus at 10 min postinjection in vivo. In kind it is functional, organism-based. As to conditions: tested as the 18F-labelled form. In short, it runs like this:
(§3)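 Male Sprague-Dawley rats, n=3 per time point, received about 20 µCi of F-18 radioligand in saline iv by tail vein and were killed at 10–120 min. %ID/g was measured with decay and tail-residual correction. Hypothalamic specific binding = (%ID/g hypothalamus − %ID/g cerebellum)/%ID/g cerebellum; mean ± SD.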

The species entered for assay [16] is Rattus norvegicus. The assay can be described thus: Regional uptake of [18F]AFA in cerebellum of rat pretreated with compound 7d; n=3. Format: functional, organism-based. Particulars: tested as the 18F-labelled form.
Assay [17] concerns the target Sodium-dependent serotonin transporter (Rattus norvegicus) (UniProt P31652). The assay can be described thus: Specific binding in rat hypothalamus at 30 min postinjection in vivo. Particulars: tested as the 18F-labelled form. In kind it is functional, organism-based. Summed up: as §3
The species entered for assay [18] is Rattus norvegicus. The assay can be described thus: Regional uptake of [18F]AFA in hippocampus of rat pretreated with compound citalopram; n=3. In kind it is functional, organism-based. As to conditions: tested as the 18F-labelled form. In short, it runs like this: as §1
Assay [19] deals with Sodium-dependent serotonin transporter (Rattus norvegicus) (UniProt P31652). The assay can be described thus: Specific binding of [18F]AFA in rat striatum after GBR-12935 treatment; n=3. Format: functional, tissue-based. As to conditions: tested as the 18F-labelled form. In short, it runs like this:
as §2

Assay [20] shares this target. The assay can be described thus: Specific binding of [18F]AFA in rat hippocampus after citalopram treatment; n=3. Format: functional, tissue-based. As to conditions: tested as the 18F-labelled form. Summed up: as §2
The species entered for assay [21] is Rattus norvegicus. The assay can be described thus: Regional uptake of [18F]AFA in cerebellum of rat pretreated with compound GBR-12935; n=3. In kind it is functional, organism-based. As to conditions: tested as the 18F-labelled form. Summed up:
as §1

The species entered for assay [22] is Rattus norvegicus. The assay can be described thus: Regional uptake of [18F]AFA in thalamus of rat pretreated with compound citalopram; n=3. In kind it is functional, organism-based. As to conditions: tested as the 18F-labelled form. Summed up:
as §1

For assay [23], the species on record is Rattus norvegicus. The assay can be described thus: Regional uptake of [18F]AFA in blood of rat pretreated with compound nisoxetine; n=3. As to conditions: tested as the 18F-labelled form. In kind it is functional, organism-based. In short, it runs like this:
as §1

The species named for assay [24] is Rattus norvegicus. The assay can be described thus: Regional uptake of [18F]AFA in frontal cortex of rat pretreated with compound 7d; n=3. In kind it is functional, organism-based. Particulars: tested as the 18F-labelled form.

Sequence of Sodium-dependent serotonin transporter (Rattus norvegicus) (P31652 whole entry): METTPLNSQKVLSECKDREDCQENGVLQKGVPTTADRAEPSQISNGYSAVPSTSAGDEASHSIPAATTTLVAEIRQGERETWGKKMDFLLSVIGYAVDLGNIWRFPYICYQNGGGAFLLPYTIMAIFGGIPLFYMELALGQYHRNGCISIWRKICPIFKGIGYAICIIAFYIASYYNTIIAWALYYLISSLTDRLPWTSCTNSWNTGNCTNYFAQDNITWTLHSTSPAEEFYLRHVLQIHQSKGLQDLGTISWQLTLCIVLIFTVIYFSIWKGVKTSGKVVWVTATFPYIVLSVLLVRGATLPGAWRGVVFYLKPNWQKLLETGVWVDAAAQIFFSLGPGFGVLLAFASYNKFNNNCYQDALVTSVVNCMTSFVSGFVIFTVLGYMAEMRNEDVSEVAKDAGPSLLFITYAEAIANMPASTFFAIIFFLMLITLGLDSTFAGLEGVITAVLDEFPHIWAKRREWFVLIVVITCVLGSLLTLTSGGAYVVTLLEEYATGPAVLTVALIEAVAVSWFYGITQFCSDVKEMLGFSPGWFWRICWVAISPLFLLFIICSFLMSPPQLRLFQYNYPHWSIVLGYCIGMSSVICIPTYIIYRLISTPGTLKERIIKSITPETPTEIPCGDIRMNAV
Sequence of Sodium-dependent serotonin transporter (P31645 whole entry): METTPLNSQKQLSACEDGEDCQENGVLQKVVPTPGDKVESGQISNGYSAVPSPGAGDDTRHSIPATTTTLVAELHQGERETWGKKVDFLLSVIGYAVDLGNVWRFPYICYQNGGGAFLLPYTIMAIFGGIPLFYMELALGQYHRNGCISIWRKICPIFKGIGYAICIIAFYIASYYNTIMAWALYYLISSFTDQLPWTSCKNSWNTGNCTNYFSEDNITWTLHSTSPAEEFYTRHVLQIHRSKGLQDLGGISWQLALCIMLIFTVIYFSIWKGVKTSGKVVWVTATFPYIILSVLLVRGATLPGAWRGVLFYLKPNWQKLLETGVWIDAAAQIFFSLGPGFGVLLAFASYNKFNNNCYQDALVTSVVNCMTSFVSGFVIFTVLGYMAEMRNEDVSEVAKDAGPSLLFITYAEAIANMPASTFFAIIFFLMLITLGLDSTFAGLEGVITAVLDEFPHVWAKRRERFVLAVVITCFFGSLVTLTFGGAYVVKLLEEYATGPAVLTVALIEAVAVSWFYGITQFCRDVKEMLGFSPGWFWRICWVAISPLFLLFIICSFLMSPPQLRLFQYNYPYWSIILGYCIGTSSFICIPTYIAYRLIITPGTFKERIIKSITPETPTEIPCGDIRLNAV

What is called Ki is a measure of affinity in units of concentration, obtained from inhibition or displacement. High values mean lower affinity, low ones higher affinity. Regarding `CN(C)Cc1ccccc1Sc1ccc(CF)cc1N`, the Uptake in assay [1] turned out to be 0.58 %ID/g; in assay [2], 0.17 %ID/g; in assay [3], 0.11 %ID/g; in assay [5], 0.18 %ID/g; in [6], 0.13 %ID/g; in assay [8] it was 0.14 %ID/g. Moreover, the Uptake amounted to 0.59 %ID/g in [10]; 0.72 %ID/g in [13]; 0.17 %ID/g in [14]; 0.09 %ID/g in assay [16]; 0.13 %ID/g in assay [18]; 0.13 %ID/g in assay [21]. Also, the results for the Uptake in [22], in [23] and in [24] were 0.16 %ID/g, 0.11 %ID/g and 0.12 %ID/g, respectively. Besides, the Specific binding in assay [4] is 0.36 %ID/g; in assay [7], 5.24 %ID/g; in [11], 1.05 %ID/g; in assay [12], 5.3 %ID/g; in assay [15], 0.98 %ID/g; in [17], 2.27 %ID/g. Also, the results for the Specific binding in assay [19] and in assay [20] were 4.37 %ID/g and 0.67 %ID/g, respectively. Further, affinity in [9] was put at a Ki of 1.04 nM.
